# Assay results collected from several papers.
# Each line is one published result; the experiments were not run side by side.
# Organism: Staphylococcus aureus
# Effect on: microbial growth
SMILES,test,system,conditions,MIC
Clc1cccc(NCc2ccc(Oc3ccccn3)cc2)c1,,,,1.8 µg/mL
C[C@@H]1CCN(C(=O)CC#N)C[C@@H]1N(C)c1ncnc2[nH]ccc12,,NCTC8325,,> 30 µM
CCCCCCC#Cc1cncc(-c2nnc(SCc3ccc(C#N)cc3)n2C)c1,,MRSA,drug-resistant strain,≥ 20 µg/mL
CCn1cc(C(=O)O)c(=O)c2cc(F)c(N3CCNCC3)cc21,broth dilution,ATCC11632,18 h,< 5 µg/mL
Clc1ccc(-c2nc3ccccc3[nH]2)cc1,broth dilution,ATCC29213 MSSA,,64 µg/mL
C/C=C(\C)c1cc(OC(=O)c2c(C)c(Cl)c(O)c(Cl)c2O)c(C)c(O)c1C(=O)O,broth dilution,16162,,64 µg/mL
CN[C@H](CC(C)C)C(=O)N[C@H]1C(=O)N[C@@H](CC(N)=O)C(=O)N[C@H]2C(=O)N[C@H]3C(=O)N[C@H](C(=O)N[C@H](C(=O)O)c4cc(O)cc(O)c4-c4cc3ccc4O)[C@H](O)c3ccc(c(Cl)c3)Oc3cc2cc(c3O[C@@H]2O[C@H](CO)[C@@H](O)[C@H](O)[C@H]2O[C@H]2C[C@](C)(N)[C@H](O)[C@H](C)O2)Oc2ccc(cc2Cl)[C@H]1O,broth dilution,ATCC6538,,0.49 µg/mL
CC1(C)S[C@@H]2[C@H](NC(=O)[C@H](N)c3ccccc3)C(=O)N2[C@H]1C(=O)O,broth dilution,MRSA,,32 µg/mL
Cc1ccc2nc(-c3ccc([N+](=O)[O-])cc3)n(Cc3ccc(Cl)cc3)c2c1,broth dilution,ATCC29213 MSSA,,8 µg/mL
COc1cc2c(Nc3ccc(NC(=O)c4ccccc4)cc3)ncnc2cc1OCCCN1CCOCC1,,NCTC8325,,> 30 µM
Cc1c(CN(C)C(=O)/C=C/c2cnc3c(c2)CC(CCN)C(=O)N3)oc2ccccc12.Cl (stereo not drawn),broth dilution,ATCC29213,,0.125 µg/mL
CNC(=O)CN1CCC(Oc2cc3c(Nc4cccc(Cl)c4F)ncnc3cc2OC)CC1,,NCTC8325,,> 30 µM
CC(C)Oc1c(NC(=O)c2ccc(NC(=O)[C@H](CC(N)=O)NC(=O)c3ccc(NC(=O)CCc4ccc(C#N)cc4)cc3)cc2)ccc(C(=O)Nc2ccc(C(=O)O)cc2)c1O,,ATCC29213,,> 64 µg/mL
Cc1cccc(-c2[nH]c(C(C)(C)C)nc2-c2ccc3nccnc3c2)n1,,NCTC8325,,> 30 µM
COc1cc(/C=N\NC(=O)c2ccc(Br)cc2)ccc1OC(=O)c1cccs1,,,,> 128 µg/mL
Cn1cc(C2=C(c3ccc(Cl)cc3Cl)C(=O)NC2=O)c2ccccc21,,NCTC8325,,> 30 µM
O=C(CCCCCCCC[P+](c1ccccc1)(c1ccccc1)c1ccccc1)Nc1ccc(O)c(O)c1.[Br-],broth dilution,ATCC43300 MRSA,18 h,> 32 µg/mL
C#CCCC1(CC(=O)NC(C)C)N=N1,,NCTC8325,,> 100 µM
CC(C)Oc1c(NC(=O)c2ccc(NC(=O)[C@H](CC(N)=O)NC(=O)c3ccc(NC(=O)C(C)Oc4ccc(C#N)cc4)cc3)cc2)ccc(C(=O)Nc2ccc(C(=O)O)cc2)c1O (stereo partly drawn),,ATCC29213,,> 64 µg/mL
COc1ccc(S(=O)(=O)N(C(C)=O)c2ccccc2/C=C/c2cc[n+]([O-])cc2)cc1,,NCTC8325,,> 30 µM
CC[C@H]1OC(=O)[C@H](C)[C@@H](O[C@H]2C[C@@](C)(OC)[C@@H](O)[C@H](C)O2)[C@H](C)[C@@H](O[C@@H]2O[C@H](C)C[C@H](N(C)C)[C@H]2O)[C@](C)(O)C[C@@H](C)C(=O)[C@H](C)[C@@H](O)[C@]1(C)O,,147,clinical isolate,37.5 µM
